Reference: article PMC8301581 (Clinical and Translational Science, 2021)
Counter-ions that a name gives are not always drawn.

What was measured:
NALM6 = type: cell-based, human; details: NALM6 ALL cell line; α greater than zero = synergy, less than zero = antagonism
Procedure, shortened: (§1)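 Cells were grown in RPMI-1640 with 2 mM glutamine and 10% FBS at 37°C, 5% CO₂, and were STR-authenticated and mycoplasma-negative. Mid-log-phase cells were exposed to serial dilutions of the drugs, alone or combined, then read by a modified MTT assay after 3 days. Interaction α (positive = synergy, negative = antagonism) was estimated by modified response surface modeling relative to additivity.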

C57BL/6 J mice = test: Mouse neurotoxicity assessment: mechanical allodynia; type: in vivo
[1] = system: phospho‐histone H3 (Ser10); test: Western blot of phospho‐histone H3; type: cell-based, human; details: NALM6, vincristine 2 nM for 24 h with increasing concentrations of DIP
[2] = clinical studies; cited from earlier work
[3] = In vivo pharmacokinetic studies in mice; details: for total plasma concentrations: mice, VCR 0.1 mg/kg intraperitoneal and DIP 200 mg/kg p.o.; for clearance: male, C57BL/6, mouse, plasma, intraperitoneal
CEM = type: cell-based, human; details: CEM ALL cell line; α greater than zero = synergy, less than zero = antagonism
Procedure, shortened: as §1

hiPSC‐derived neurons [4] = type: cell-based, human; details: 72 h, negative α = antagonism
Procedure, shortened: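 Human iPSC-derived peripheral neurons (>90% pure; βIII-tubulin, MAP-2, peripherin and vGLUT2 positive; three lots) were kept per the supplier's protocol. Viability was read as ATP by CellTiter-Glo 2.0 at 72 h after drug treatment. Combination responses were fitted by modified response surface modeling. α is the interaction term versus the additive model: positive means synergy, negative means antagonism.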

SORORIN [5] = test: Western blot of SORORIN protein level; type: cell-based, human; details: CEM, G2 synchronized cells, highest concentration of DIP 10 µM
SORORIN [6] = test: Western blot of SORORIN protein level; type: cell-based, human; details: NALM6, G2 synchronized cells, highest concentration of DIP 10 µM
hiPSC‐derived neurons [7] = type: cell-based, human; details: negative α = antagonism
Procedure, shortened: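 After drug treatment, hiPSC-derived neurons were stained with 5 µg/ml Hoechst 33342 and 10 µg/ml Calcein AM for 10 min at room temperature. Cells were imaged at 10×, with at least 1000 cells per condition in each of five independent experiments. Per-cell values were collected for total neurite outgrowth, number of processes and number of branches. Combination α came from response surface modeling against an additive model.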

[8] = system: phospho‐histone H3 (Ser10); test: Western blot of phospho‐histone H3; type: cell-based, human; details: CEM, vincristine 2 nM for 24 h with increasing concentrations of DIP
CEM leukemia cells = test: Survival of NSG mice inoculated with human CEM leukemia cells; type: in vivo; details: once a week, 0.3mg/kg vincristine, p value <0.001
[9] = cited from earlier work

| SMILES | NALM6 α (drug‐drug interaction between vincristine and second drug) (NALM6) | paw withdrawal response, DIP administered with VCR versus VCR alone (C57BL/6 J mice; mice, DIP oral gavage with VCR intraperitoneal, day 1 to day 10) | phospho‐histone H3 (Ser10) levels [1] | plasma concentrations reported clinically [2] | total plasma concentrations [3] | CEM α (drug‐drug interaction between vincristine and second drug) (CEM) | Viability α (drug‐drug interaction between vincristine and second drug) (hiPSC‐derived neurons [4]) | SORORIN protein levels (SORORIN [5]) | SORORIN protein levels (SORORIN [6]) | Branches α (drug‐drug interaction between vincristine and second drug) (hiPSC‐derived neurons [7]) | Outgrowth α (drug‐drug interaction between vincristine and second drug) (hiPSC‐derived neurons [7]) | Processes α (drug‐drug interaction between vincristine and second drug) (hiPSC‐derived neurons [7]) | phospho‐histone H3 (Ser10) levels [8] | survival of mice, VCR and vehicle versus controls (CEM leukemia cells) | paw withdrawal responses (C57BL/6 J mice; mice receiving VCR alone) | plasma protein binding [9] | clearance [3] | clearance ([3]; 0.1 mg/kg) |
| --- | --- | --- | --- | --- | --- | --- | --- | --- | --- | --- | --- | --- | --- | --- | --- | --- | --- | --- |
| OCCN(CCO)c1nc(N2CCCCC2)c2nc(N(CCO)CCO)nc(N3CCCCC3)c2n1 [Dipyridamole] | 4.45 | significantly lowered | dose‐dependent increase | ≤ 6000 ng/mL | ≤ 5000 ng/mL | 11.6 | −3.7 | lowest level of SORORIN protein | lowest level of SORORIN protein | −3.43 | −1.98 | −1.75 | dose‐dependent increase | – | – | – | – | – |
| OCCOCCN1CCN(C2=Nc3ccccc3Sc3ccccc32)CC1 [Quetiapine fumarate] | 2.33 | – | – | – | – | 0.787 | −0.007 | – | – | −2.29 | −1.67 | −1.25 | – | – | – | – | – | – |
| CCOC(=O)c1ccc(C#Cc2ccc3c(c2)C(C)(C)CCS3)nc1 [Tazarotene] | 1.42 | – | – | – | – | 0.945 | −0.72 | – | – | −1.16 | −1.63 | −1.59 | – | – | – | – | – | – |
| CC[C@]1(O)C[C@H]2CN(CCc3c([nH]c4ccccc34)[C@@](C(=O)OC)(c3cc4c(cc3OC)N(C=O)[C@H]3[C@@](O)(C(=O)OC)[C@H](OC(C)=O)[C@]5(CC)C=CCN6CC[C@]43[C@@H]65)C2)C1 [VCR, Vincristine] | – | – | – | up to 31.2 ng/ml | up to 10 ng/ml | – | – | – | – | – | – | – | – | significantly prolonged survival | significant increase | around 75% | 81.3 mL/min/kg | 99.3 mL/min/kg |
